Data as given in ChEMBL document CHEMBL1138226, “Biological mechanisms of action of novel C-10 non-acetal trioxane dimers in prostate cancer cell lines” (2006).
The source made the active and inactive calls. No cut-off for these calls is given here.

Columns and labels:
TRAMP-C1A = assay: Growth inhibition of mouse C1A cells after 72 hrs by MTT assay; type: functional
How it was run: (§1)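 Seeded overnight at C1A 2500, C2H 1500 or LNCaP 10,000 cells/well, then exposed to a range of concentrations or ethanol vehicle for 72 h. MTT added for 4 h, cells solubilized in 20% SDS/0.02 N HCl, absorbance read at 570 nm. Concentration for 50% growth inhibition (GI50) calculated. Replicate wells ± SD; ≥3 independent experiments.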

TRAMP-C2H [1] = assay: Growth inhibition of mouse C2H cells after 72 hrs by MTT assay; type: functional; how it was run: as §1
LNCaP [2] = assay: Growth inhibition of human LNCaP cells after 72 hrs by MTT assay; type: functional; how it was run: as §1
LNCaP [3] = assay: Cell cycle arrest in LNCaP cells by accumulation at G2/M phase at 50 nM after 72 hrs by PI staining; type: functional, cell-based; conditions: Homo sapiens
How it was run: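 Sub-confluent LNCaP (RPMI, 10% FBS, 37 °C, 5% CO2) exposed to 50 nM or ethanol vehicle (≤0.002%) for 72 h; harvested, fixed in ice-cold 70% ethanol ≥30 min at 4 °C; ~10^6 cells stained with PI (10 μg/mL) plus RNase A (100 μg/mL) 30 min in dark; FACS; % cells in G0/G1, S, G2/M, mean of three independent experiments ± SEM.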

LNCaP [4] = assay: Induction of late apoptosis in LNCaP cells at 50 nM after 72 hrs relative to control by V-PE/7-AAD staining; type: functional, cell-based; conditions: Homo sapiens
How it was run: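 Sub-confluent LNCaP treated 72 h with 50 nM or ethanol vehicle; trypsinized, washed twice in ice-cold PBS, stained with annexin V-PE and 7-AAD 15 min in dark, analysed by FACS; late stage scored as annexin V plus 7-AAD positive; mean fold increase ± SEM normalized to control (=1.0), ANOVA.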

LNCaP [5] = assay: Growth inhibition of human LNCaP cells at 100 nM after 72 hrs by MTT assay; type: functional; how it was run: as §1
LNCaP [6] = assay: Decrease in CDK4 expression in LNCaP cells at 50 nM after 72 hrs by Western blot analysis; type: functional, Homo sapiens; set-up: scale not given: the % may be the effect or the level left
How it was run: (§2)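 Sub-confluent LNCaP cells given 50 nM or ethanol vehicle for 72 h. Lysed in Triton X-100/SDS buffer with protease and phosphatase inhibitors, run on SDS-PAGE, blotted to PVDF, probed overnight at 4 °C, detected by HRP chemiluminescence. Bands quantified by densitometry, normalized to actin and expressed relative to control.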

LNCaP [7] = assay: Increase in CDK6 expression in LNCaP cells at 50 nM after 72 hrs by Western blot analysis; type: functional, cell-based; conditions: Homo sapiens; how it was run: as §2
LNCaP [8] = assay: Inhibition of cyclin D1 expression in LNCaP cells at 50 nM after 72 hrs by Western blot analysis; type: functional, cell-based; conditions: Homo sapiens; how it was run: as §2
LNCaP [9] = assay: Inhibition of CDK2 expression in LNCaP cells at 50 nM after 72 hrs by Western blot analysis; type: functional, cell-based; conditions: Homo sapiens; how it was run: as §2
[10] = target: Cyclin-dependent kinase 2 (Homo sapiens) (UniProt P24941); assay: Inhibition of CDK2 kinase activity assessed as decrease in histone H1 phosphorylation in LNCaP cells at 50 nM after 72 hrs by Western blot analysis; type: functional, cell-based
How it was run: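 LNCaP cells given 50 nM or vehicle for 72 h, lysed in NP40 buffer. Lysate (100 μg) immunoprecipitated overnight at 4 °C with cdk2 antibody on protein A/G beads. Beads incubated 30 min at 30 °C with 2 μg histone H1, 20 μM ATP and 5 μCi [γ-32P]ATP. Reaction resolved by SDS-PAGE and phospho-H1 detected by autoradiography, with cdk2 immunoblot alongside.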

LNCaP [11] = assay: Decrease in Cyclin E expression in LNCaP cells at 50 nM after 72 hrs by Western blot analysis; type: functional, cell-based; conditions: Homo sapiens; how it was run: as §2
LNCaP [12] = assay: Cell cycle arrest in LNCaP cells by accumulation at G1/S phase at 50 nM after 72 hrs by PI staining; type: functional, cell-based; conditions: Homo sapiens
How it was run: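 Sub-confluent LNCaP cells given vehicle (ethanol) or 50 nM for 72 h. Cells fixed in ice-cold 70% ethanol at 4 °C for ≥30 min, then stained with PI (10 μg/mL) plus RNase A (100 μg/mL) for 30 min in the dark. Phase distribution read by flow cytometry. Mean of three independent experiments ± SEM.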

LNCaP [13] = assay: Increase in p21 expression in LNCaP cells at 50 nM after 72 hrs relative to control by Western blot analysis; type: functional, Homo sapiens; how it was run: as §2
LNCaP [14] = assay: Increase in p27 expression in LNCaP cells at 50 nM after 72 hrs relative to control by Western blot analysis; type: functional, Homo sapiens; how it was run: as §2
LNCaP [15] = assay: Increase in p53 expression in LNCaP cells at 50 nM after 72 hrs relative to control by Western blot analysis; type: functional, cell-based; conditions: Homo sapiens; how it was run: as §2
LNCaP [16] = assay: Induction of early apoptosis in LNCaP cells at 50 nM after 72 hrs relative to control by V-PE/7-AAD staining; type: functional, Homo sapiens
How it was run: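 Sub-confluent LNCaP cells given 50 nM or vehicle for 72 h, trypsinized, washed in cold PBS, stained with annexin V-PE and 7-AAD for 15 min in the dark, analysed by flow cytometry. Early apoptosis = annexin V-positive only. Reported as fold over control ± SEM; ANOVA.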

LNCaP [17] = assay: Increase in bax expression in LNCaP cells at 50 nM after 72 hrs by Western blot analysis; type: functional, cell-based; conditions: Homo sapiens; how it was run: as §2
LNCaP [18] = assay: Decrease in Bcl2 expression in LNCaP cells at 50 nM after 72 hrs by Western blot analysis; type: functional, cell-based; conditions: Homo sapiens; how it was run: as §2
TRAMP-C2H [19] = assay: Inhibition of DNA synthesis in mouse C2H cells at 50 nM after 72 hrs by BrdU incorporation assay; type: functional; set-up: scale not given: the % may be the effect or the level left
How it was run: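 Sub-confluent C2H cells given 50 nM or vehicle for 72 h, labelled with BrdU for 4 h, incorporation measured by colorimetric BrdU ELISA at 370 nm. Expressed as % of control ± SEM; ANOVA.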

LNCaP [20] = assay: Inhibition of DNA synthesis in human LNCaP cells at 50 nM after 72 hrs by BrdU incorporation assay; type: functional; set-up: scale not given: the % may be the effect or the level left
How it was run: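 LNCaP cells given 50 nM or vehicle for 72 h, pulsed 30 min with 100 μg/mL BrdU plus 1 μg/mL FdU. Cells fixed, DNA denatured with 2 N HCl, neutralized with borate pH 8.5, stained with anti-BrdU and Alexa 488 secondary plus PI, then read by flow cytometry. Normalized to control ± SEM; ANOVA.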

| Compound | GI50 (TRAMP-C1A) | GI50 (TRAMP-C2H [1]) | GI50 (LNCaP [2]) | inhibition at 0.1 µM (LNCaP [5]) | Activity (LNCaP [6]) | Activity (LNCaP [7]) | Activity (LNCaP [8]) | Activity (LNCaP [9]) | Activity [10] | Activity (LNCaP [11]) | Activity (LNCaP [12]) | Activity (LNCaP [13]) | Activity (LNCaP [14]) | Activity (LNCaP [15]) | Activity (LNCaP [16]) | Activity (LNCaP [17]) | Activity (LNCaP [18]) | further results |
| --- | --- | --- | --- | --- | --- | --- | --- | --- | --- | --- | --- | --- | --- | --- | --- | --- | --- | --- |
| COc1cccc2c1C(=O)c1c(O)c3c(c(O)c1C2=O)C[C@@](O)(C(=O)CO)C[C@@H]3O[C@H]1C[C@H](N)[C@H](O)[C@H](C)O1 [DOXORUBICIN] | 0.0204 µM | 0.0158 µM | 0.0453 µM | 69% |  |  |  |  |  |  |  |  |  |  |  |  |  | Activity (LNCaP [3]): Active; Activity (LNCaP [4]): Active |
| C[C@H]1[C@@H](CC(COP(=O)(Oc2ccccc2)Oc2ccccc2)C[C@H]2O[C@@H]3O[C@@]4(C)CC[C@H]5[C@H](C)CC[C@@H]([C@H]2C)[C@@]35OO4)O[C@@H]2O[C@@]3(C)CC[C@H]4[C@H](C)CC[C@@H]1[C@@]24OO3 (stereo not given in full) | 0.0319 µM | 0.0448 µM | 0.0344 µM |  | 10% | Active | Active | Active | Active | Active | Active | 9 | 6.5 | inactive | 4 | Active | Active |  |
| CCOP(=O)(OCC)OCC(C[C@H]1O[C@@H]2O[C@@]3(C)CC[C@H]4[C@H](C)CC[C@@H]([C@H]1C)[C@@]24OO3)C[C@H]1O[C@@H]2O[C@@]3(C)CC[C@H]4[C@H](C)CC[C@@H]([C@H]1C)[C@@]24OO3 (stereo not given in full) | 0.0422 µM | 0.0394 µM | 0.0363 µM |  | 10% |  | Active | Active | Active | Active | Active | 9 | 6.5 | inactive | 4 | Active |  |  |
| C[C@H]1[C@@H](CC(CNc2ccccc2)C[C@H]2O[C@@H]3O[C@@]4(C)CC[C@H]5[C@H](C)CC[C@@H]([C@H]2C)[C@@]35OO4)O[C@@H]2O[C@@]3(C)CC[C@H]4[C@H](C)CC[C@@H]1[C@@]24OO3 (stereo not given in full) | 0.018 µM | 0.017 µM | 0.0179 µM | 97% | 10% | Active | Active | Active | Active | Active | Active | 9 | 6.5 | inactive | 4 | Active | Active | Activity (TRAMP-C2H [19]): >90%; Activity (LNCaP [20]): >90% |
